GSIS activator = primary screen for activators of insulin secretion dependent on glucose, INS-1E cells, GLuc reporter luminescence; 0.61% of 370,000 active; activation, % at 16.6 µM; INS-1E GLuc reporter insulin secretion, 2-3 h;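 active = lowest replicate activation of at least 40%, so every replicate reaches that level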;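 note: 0% = median of neutral control wells and 100% = median of IBMX positive control wells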
ERAP1 HTS inh = blocks human ERAP1 aminopeptidase activity; inhibition, % at 10.7 µM; Q9NZ08; AID 652197; recombinant ERAP1, Leu-AMC fluorescence, 60 min; 0.15% of 340,000 active;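 active = mean replicate inhibition of at least 30%, or all replicates individually reaching that 30% level; inactive = mean below 30% and not every replicate reaching it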;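 note: 0% = neutral control wells and 100% = L-leucinethiol positive control wells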
DENV2 CPE = DENV2-induced cell death inhibition; 1.7% of 350,000 active; DENV2-infected cells, cytopathic effect rescue, plate reader; CPE inhibition, % at 9.99 µM; in the data active = CPE inhibition above about 20%, passing the limit was not always enough; inconclusive = no clear call, values can overlap the other calls; tested in BHK-21 cells;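 note: 0% = median of neutral control wells and 100% = median of positive control wells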
CFTR F508del cor = CFTR F508del correction in bronchial cells | CFBE cells, YFP halide quenching; stimulated with forskolin plus potentiator P3; % fluorescence drop versus neutral controls | activity (quench increase), % at 7.58 µM | 0.36% of 350,000 active | AID 720511;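 active = mean added fluorescence quench of at least 8% versus neutral control, with both replicates also reaching 8%; inconclusive = only one of the mean or replicate conditions met; inactive = mean below 8% and not both replicates reaching 8%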;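 note: cells transiently co-express mutant CFTR-F508del with the halide-sensitive YFP; corrector assay measuring rescue of mutant channel to the surface after 24 h compound exposure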
E-sel inducer = induces E-selectin expression in human endothelial cells | activation, % at 7.58 µM | 0.37% of 260,000 active | AID 686992 | P16581 | HUVEC E-selectin immunofluorescence imaging; normalized: neutral wells 0, TNF-alpha wells 100;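 active = mean E-selectin-positive cell signal at least 10% of the positive control, reached in at least 60% of replicates, without over 20% cell loss; inconclusive = no rule given, readout overlaps actives, possibly toxicity-flagged; inactive = the rest, including those meeting only one limit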
Target sequence (P16581 whole entry, looked up): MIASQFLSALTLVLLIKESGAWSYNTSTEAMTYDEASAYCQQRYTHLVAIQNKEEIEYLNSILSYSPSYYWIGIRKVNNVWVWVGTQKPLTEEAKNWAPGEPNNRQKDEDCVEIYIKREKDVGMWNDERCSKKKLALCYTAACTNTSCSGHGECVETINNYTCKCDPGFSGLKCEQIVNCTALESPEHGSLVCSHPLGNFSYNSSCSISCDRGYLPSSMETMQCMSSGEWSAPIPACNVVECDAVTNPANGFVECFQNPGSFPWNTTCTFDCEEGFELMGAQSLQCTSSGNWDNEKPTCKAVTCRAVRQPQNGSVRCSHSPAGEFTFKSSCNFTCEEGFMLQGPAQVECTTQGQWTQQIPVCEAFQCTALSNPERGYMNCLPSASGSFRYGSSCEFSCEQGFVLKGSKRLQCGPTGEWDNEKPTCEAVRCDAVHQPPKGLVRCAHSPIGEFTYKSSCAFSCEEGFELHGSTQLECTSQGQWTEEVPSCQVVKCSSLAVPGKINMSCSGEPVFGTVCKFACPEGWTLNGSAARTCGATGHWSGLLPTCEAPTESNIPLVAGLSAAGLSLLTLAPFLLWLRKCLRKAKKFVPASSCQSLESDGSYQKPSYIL
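Read-out: % PE-positive cells | Test system: HUVEC | Doses: One compound dose added by pin transfer | Buffer or medium: EGM-2 over gelatin coat | Signal: Immunofluorescence imaging | Benchmarks: TNF-alpha, DMSO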
miR122 inh = miR-122 inhibition in Huh7 cells; activation (reporter increase), % at 12.5 µM; 0.3% of 340,000 active; Huh7 miR-122 Renilla luciferase sensor, 48 h; neutral wells = 0, positive control = 100;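 active = mean replicate activation score at least 90 and every replicate individually at or above 90; inconclusive = only one of the two criteria met; inactive = neither criterion met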;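 note: higher luciferase means less miR-122 activity so hits act as miR-122 inhibitors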
* marks the source's active call; other numbers are inactive results; ? = inconclusive; · = no result given; ! = a repeat was not active; [ ] = remark or other dose. Only some compounds are listed: those with a hit (about 2.6% of all), similar ones and a draw of the others.

SMILES	GSIS activator	ERAP1 HTS inh	DENV2 CPE	CFTR F508del cor	E-sel inducer	miR122 inh
COc1ccc(O)c(-c2cc(C(F)(F)C(F)F)nc(-c3ccccc3)n2)c1	·	·	·	·	·	2
OC[C@H]1CC[C@@H]2O[C@H](CCc3ccc(-c4ccccc4)cc3)[C@@H](n3cc(C4CC4)nn3)C[C@@H]2O1	·	1	53*	1	·	·
C[C@@H]1C(=O)N[C@H](c2ccc(F)cc2)CC=CC[C@H](C)Oc2ccccc2C(=O)N1C (mixture of isomers)	-11	·	·	·	·	·
Cc1cccc(-c2ccc(C3[C@@H]4CN(C(=O)C5CCCCC5)C[C@H]3N4)cc2)c1 (stereo partly specified)	213*!	·	-3	-1	0	·
COc1ccc(OCCOC(=O)CN2C(=O)NC3(CCCC3)C2=O)cc1	22	1	?	2	·	0
COCCN(C(=O)COC(=O)CCOc1ccccc1)c1c(N)n(Cc2ccccc2)c(=O)[nH]c1=O	5	13	-5	-3	·	-1
O=C(c1cccnc1)C1Cc2ccccc2C1=O (stereo unspecified)	13	8	49*	0	-1	·
COC(=O)C1=C(C)N(Cc2ccco2)C(=O)/C1=C\c1ccc(N(C)C)cc1	57*	·	·	·	·	0
Cc1ccc(N2CC(C(=O)Nc3nccs3)CC2=O)cc1Cl (stereo unspecified)	-3	·	·	·	·	96*
O=C1C2C=C(Br)[C@H](C[C@@H]2OCCCCCCO)[C@@]12CO2	·	3	1	0	·	·
CCC(=O)N1CC2(CCN(Cc3ccccc3Cl)CC2)c2c([nH]c3cc(OC)ccc23)[C@H]1CO	-14	1	-1	2	0	·
COCC(=O)Nc1ccc2c(c1)[C@@H]1C[C@H](CC(=O)NC3CCCCC3)O[C@H](CO)[C@@H]1O2	-1	0	56*	4	0	1[16.7 µM]
CC=Cc1ccc2n(c1=O)C[C@H]1[C@H](CO)[C@@H](C(=O)NCCC)N(C(=O)c3cccnc3)[C@@H]21 (mixture of isomers)	-2	2	-6	0	1	·
C[C@H](NC(=O)[C@H]1[C@H](CO)[C@H]2Cn3c(ccc(-c4ccncc4)c3=O)[C@H]2N1C)c1ccccc1	-1	5	4	·	0	·
COc1ccc(NC(=O)N(C)C[C@@H]2Oc3ccc(NC(=O)c4ccncc4)cc3CC(=O)N([C@@H](C)CO)C[C@@H]2C)cc1	9	-2	28*	1	81*	-6[16.7 µM]
C[C@@H]1CN([C@@H](C)CO)C(=O)Cc2cc(NC(=O)CCC(F)(F)F)ccc2O[C@@H]1CN(C)Cc1ccc(C(F)(F)F)cc1	-5	-1	-4	-1	0	-5[16.7 µM]
C[C@H]1CN([C@@H](C)CO)C(=O)c2cc(N(C)C)ccc2O[C@H]1CN(C)Cc1ccc(C(=O)Nc2ccccc2N)cc1	12	·	-2	2	2	120*[16.7 µM]
NC(c1csc(Nc2cc(Oc3ccccc3)ncn2)n1)C1CCCCC1 (stereo unspecified)	·	1	8	0	0	-6
C[C@@H]1CN([C@@H](C)CO)C(=O)c2cc(NS(=O)(=O)c3ccc(Cl)cc3)ccc2O[C@@H](C)CCCCO[C@@H]1CN(C)C(=O)CCCN(C)C	5	-4	20*	0	0	6[16.7 µM]
Cc1noc(C)c1NC(=O)Nc1ccc2c(c1)C(=O)N([C@H](C)CO)C[C@H](C)[C@H](CN(C)S(=O)(=O)c1ccc(F)cc1)O2	-1	6	1	2	0	-1[16.7 µM]
CCOC(=O)c1cc(S(=O)(=O)NC2CCCCC2)cn1C	-6	-2	16	4	·	?
COc1cc(/C=C/C(=O)OCC(=O)NCCc2ccccc2)ccc1OC(F)F	61*	0	?	-2	-1	·
COc1cccc(S(=O)(=O)Nc2ccc3c(c2)C(=O)N(C)C[C@H](OC)[C@H](C)CN(C(=O)Cc2cccnc2)[C@@H](C)CO3)c1	2	-2	1	-4	0	·
CS(=O)(=O)Nc1ccc2c(c1)[C@H]1C[C@@H](CC(=O)NCc3ccc(Oc4ccccc4)cc3)O[C@H](CO)[C@H]1O2	-6	-1	0	0	0	3[16.7 µM]
O=C(O)C[C@H]1C[C@H]2c3cc(NC(=O)NC4CCCC4)ccc3O[C@H]2[C@@H](CO)O1	-1	0	13	1	0	4[16.7 µM]
SMILES	GSIS activator	ERAP1 HTS inh	DENV2 CPE	CFTR F508del cor	E-sel inducer	miR122 inh
C[C@H](CO)N1C[C@H](C)[C@H](CN(C)Cc2ccccc2)OCc2cn(nn2)CCCC1=O	4	·	·	0	0	5[16.7 µM]
COc1ccc(CNC(=O)Cn2ccc(N)nc2=O)cc1	-13	-1	-2	-4	39*	-1
CCCN(C)C[C@H]1OCCCC[C@@H](C)Oc2ccc(NC(=O)Cc3ccccc3)cc2C(=O)N([C@@H](C)CO)C[C@H]1C	-18	·	·	-2	0	1[16.7 µM]
N#CC(C#N)=C1C=C2C=C(N3CCOCC3)CCC2CC1 (stereo unspecified)	·	6	-5	70*	0	·
CC(C)[C@H](C)NC(=O)N(C)C[C@@H]1OCc2ccccc2-c2c(n(C)c3ccccc23)C(=O)N([C@H](C)CO)C[C@H]1C	-26	0	·	-3	0	·
COc1ccc(S(=O)(=O)N(C)C[C@@H]2Oc3ccc(NS(=O)(=O)c4ccc(Cl)cc4)cc3CC(=O)N([C@@H](C)CO)C[C@@H]2C)cc1	-12	·	64*	-1	0	-4[16.7 µM]
O=C(Nc1cccc2c1C(=O)NC2=O)c1cccc(N2C(=O)CCC2=O)c1	8	6	7	-1	·	·
O=C(/C=C/c1cn(CC(O)CN2CCCCC2)c2ccccc12)c1ccccc1 (stereo unspecified)	9	·	27*	-1	·	·
COCCCNC(=O)/C(C#N)=C1\N=C(NC(=O)c2cccs2)c2ccccc21	15	54*	-4	1	3	·
Cc1ccc(S(=O)(=O)Nc2ccc3c(c2)C(=O)N([C@H](C)CO)C[C@H](C)[C@@H](CN(C)C(=O)NC2CCCCC2)OCCCC[C@H](C)O3)cc1	-23	-2	3	1	0	-2[16.7 µM]
Cc1noc(C)c1S(=O)(=O)Nc1ccc2c(c1)C(=O)N([C@H](C)CO)C[C@H](C)[C@H](CN(C)Cc1ccncc1)OCCCC[C@@H](C)O2	12	-2	26*	1	1	6[16.7 µM]
N#CCCN(C(=O)COC(=O)c1ccc2c(c1)OCO2)c1ccccc1	-10	3	6	0	0	·
CS(=O)(=O)c1ccc(C(=O)OCC(=O)NC23CC4CC(CC(C4)C2)C3)cc1[N+](=O)[O-]	-2	10	-2	·	0	-4
Cc1noc(C)c1S(=O)(=O)Nc1ccc2c(c1)CC(=O)N([C@H](C)CO)C[C@@H](C)[C@@H](CN(C)S(=O)(=O)c1cccs1)O2	-14	4	-4	-1	0	17[16.7 µM]
COc1ccc(S(=O)(=O)N(C)C[C@H]2Oc3ccc(NC(=O)Nc4ccc(C(F)(F)F)cc4)cc3C(=O)N([C@@H](C)CO)C[C@H]2C)cc1	-8	0	-2	2	1	111*[16.7 µM]
Cc1cccc(-n2c(C)c(C)c3c(N)ncnc32)c1	49*	3	3	1	·	·
C[C@@H]1CN([C@@H](C)CO)C(=O)c2cc(Br)cnc2O[C@@H]1CN(C)C(=O)C1CCOCC1	27	-3	-4	4	1	-3[16.7 µM]

High-throughput results from PubChem.
